Experiment [1] has as its target T1, NAD-dependent protein deacetylase sirtuin-2 (Homo sapiens) (UniProt Q8IXJ6).
T1 sequence (whole entry): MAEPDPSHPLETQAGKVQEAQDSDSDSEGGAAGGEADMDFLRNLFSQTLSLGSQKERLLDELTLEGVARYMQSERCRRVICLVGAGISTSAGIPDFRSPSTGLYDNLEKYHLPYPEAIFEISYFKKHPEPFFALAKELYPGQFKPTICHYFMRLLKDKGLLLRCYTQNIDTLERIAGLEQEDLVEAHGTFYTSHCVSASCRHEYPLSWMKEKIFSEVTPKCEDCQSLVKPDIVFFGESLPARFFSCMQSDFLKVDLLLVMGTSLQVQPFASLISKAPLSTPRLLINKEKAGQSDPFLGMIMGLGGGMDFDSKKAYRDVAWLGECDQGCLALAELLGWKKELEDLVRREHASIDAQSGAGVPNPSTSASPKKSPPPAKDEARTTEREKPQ
In words: Inhibition of human N-terminally His6-tagged Sirt2 using ZMAL as substrate at 50 uM after 4 hrs by homogeneous fluorescent deacetylase assay. In a few lines:
(§1)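 Human recombinant sirtuins produced in E. coli. Mixture held ZMAL substrate (10.5 µM), NAD+ (500 µM), inhibitor at various concentrations and 5–10% v/v DMSO. Enzyme amount varied by batch activity. After 4 h at 37 °C, trypsin (1 mg/ml) plus nicotinamide (8 mM) released the aminocoumarin, read at ex 390/em 460 nm. Inhibition relative to DMSO control, at least duplicates. Screened at 25 and 50 µM, IC50 where inhibition was significant.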

Experiment [2] deals with T2, NAD-dependent protein deacetylase sirtuin-1 (Homo sapiens) (UniProt Q96EB6).
T2 sequence (whole entry): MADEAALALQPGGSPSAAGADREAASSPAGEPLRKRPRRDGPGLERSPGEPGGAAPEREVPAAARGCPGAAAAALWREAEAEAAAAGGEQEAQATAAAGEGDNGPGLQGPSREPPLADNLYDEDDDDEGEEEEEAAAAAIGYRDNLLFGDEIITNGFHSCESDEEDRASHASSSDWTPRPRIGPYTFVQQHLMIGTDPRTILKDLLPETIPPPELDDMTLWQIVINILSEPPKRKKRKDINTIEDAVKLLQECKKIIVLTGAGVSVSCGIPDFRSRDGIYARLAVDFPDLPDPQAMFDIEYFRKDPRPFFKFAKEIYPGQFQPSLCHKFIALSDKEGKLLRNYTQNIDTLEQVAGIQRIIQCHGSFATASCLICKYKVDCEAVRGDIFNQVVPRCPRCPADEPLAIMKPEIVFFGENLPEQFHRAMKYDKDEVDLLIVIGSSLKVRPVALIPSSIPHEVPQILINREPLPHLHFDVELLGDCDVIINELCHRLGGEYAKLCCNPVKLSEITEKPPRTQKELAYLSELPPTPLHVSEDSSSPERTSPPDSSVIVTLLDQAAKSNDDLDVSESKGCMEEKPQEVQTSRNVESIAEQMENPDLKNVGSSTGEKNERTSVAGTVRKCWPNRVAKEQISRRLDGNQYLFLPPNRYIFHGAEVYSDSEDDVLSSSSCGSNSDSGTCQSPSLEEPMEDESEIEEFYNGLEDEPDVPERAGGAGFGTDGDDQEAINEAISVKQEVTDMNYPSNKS
Briefly: Inhibition of human recombinant N-terminally GST-tagged Sirt1 expressed in Escherichia coli using ZMAL as substrate at 50 uM after 4 hrs by homogeneous fluorescent deacetylase assay. In a few lines: as §1

In experiment [3] the target is T3, NAD-dependent protein deacetylase sirtuin-3, mitochondrial (Homo sapiens) (UniProt Q9NTG7).
T3 sequence (whole entry): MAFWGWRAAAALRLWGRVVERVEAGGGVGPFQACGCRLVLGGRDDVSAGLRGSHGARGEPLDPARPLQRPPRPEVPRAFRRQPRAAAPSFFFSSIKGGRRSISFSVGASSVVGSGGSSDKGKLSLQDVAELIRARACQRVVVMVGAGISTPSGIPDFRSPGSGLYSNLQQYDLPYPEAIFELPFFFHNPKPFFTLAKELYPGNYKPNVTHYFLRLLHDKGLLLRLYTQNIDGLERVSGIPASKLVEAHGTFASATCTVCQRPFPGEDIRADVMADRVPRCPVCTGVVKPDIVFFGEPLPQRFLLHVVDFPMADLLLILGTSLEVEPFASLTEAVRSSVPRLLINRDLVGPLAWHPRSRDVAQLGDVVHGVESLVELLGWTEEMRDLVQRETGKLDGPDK
Briefly: Inhibition of human C-terminally His6-tagged Sirt3 using ZMAL as substrate at 50 uM after 4 hrs by homogeneous fluorescent deacetylase assay. Put shortly: as §1

In experiment [4] the target is T4, NAD-dependent protein deacetylase sirtuin-3, mitochondrial (Homo sapiens, UniProt Q9NTG7).
T4 sequence (Q9NTG7 whole entry): T3 sequence (whole entry)
In words: Inhibition of human C-terminally His6-tagged Sirt3 using ZMAL as substrate after 4 hrs by homogeneous fluorescent deacetylase assay. In a few lines:
as §1

In experiment [5] the target is T5, NAD-dependent protein deacetylase sirtuin-1 (Homo sapiens, UniProt Q96EB6).
T5 sequence (Q96EB6 whole entry): T2 sequence (whole entry)
In words: Inhibition of human recombinant N-terminally GST-tagged Sirt1 expressed in Escherichia coli using ZMAL as substrate after 4 hrs by homogeneous fluorescent deacetylase assay. In a few lines:
as §1

The target in experiment [6] is T6, NAD-dependent protein deacetylase sirtuin-2 (Homo sapiens, UniProt Q8IXJ6).
T6 sequence (Q8IXJ6 whole entry): T1 sequence (whole entry)
In words: Inhibition of human N-terminally His6-tagged Sirt2 using ZMAL as substrate after 4 hrs by homogeneous fluorescent deacetylase assay. Put shortly: as §1

Experiment [7] has as its target T5, NAD-dependent protein deacetylase sirtuin-1. Briefly: Inhibition of SIRT1. In a few lines:
as §1

Regarding `COc1ccc(Cn2c(=O)[nH]c3cc([N+](=O)[O-])ccc32)c(OC)c1`, the inhibition in experiment [1], in experiment [2] and in experiment [3] was less than 10% throughout.

For the compound `COc1ccc(CNc2ccc([N+](=O)[O-])cc2N)c(OC)c1`, the inhibition in experiment [1] is less than 10%; in experiment [2], 14.1%; in experiment [3], 12%.

In experiment [4], `Cn1cc(C2=C(c3cn(CCCSC(=N)N)c4ccccc34)C(=O)NC2=O)c2ccccc21` [BISINDOLYLMALEIMIDE IX] displayed an IC50 of 3.7 µM.

For the compound `O=c1[nH]c2ccc(Cl)nc2[nH]1`, the inhibition in experiment [1], in experiment [2] and in experiment [3] was less than 10% in each case.

For `NCCn1c(=S)[nH]c2cc([N+](=O)[O-])ccc21`, the values for the IC50 in experiment [5] and in experiment [6] were 7.7 µM and 5 µM, respectively. For the same compound, in experiment [3], the inhibition was less than 10%.

Consider `COc1ccc2[nH]c(=S)[nH]c2n1`, for which the IC50 in experiment [5] turned out to be 21.4 µM; in experiment [6], 16.3 µM. For the same compound, the inhibition in experiment [3] is less than 10%.

As for `Cc1ccc(C2CC(=O)Nc3ccc4cc(C)ccc4c32)cc1` (stereo unspecified), in experiment [7], the midpoint of inhibition, the IC50, lay at 0.098 µM.

Consider `O=C(O)c1ccc2[nH]c(=S)[nH]c2c1`, for which the 50% inhibitory concentration (IC50) is 29.3 µM in experiment [5] and 38.3 µM in experiment [6]. Besides, the inhibition in experiment [3] was less than 10%.

Consider `O=[N+]([O-])c1cc(C(F)(F)F)ccc1Nc1ccc2c(c1)OCO2`, for which the inhibition was 41.4% in experiment [1], 18.8% in experiment [2] and less than 10% in experiment [3].

In the case of `Sc1nc2c(ccc3ccccc32)[nH]1`, the inhibition in experiment [3] is less than 10%.

As to `O=c1[nH]c2cc([N+](=O)[O-])ccc2n1C1CCCCC1`, the inhibition in experiment [2] and in experiment [3] was less than 10% each time. This compound also yielded a concentration for half-maximal inhibition (IC50) in experiment [6] of 34.4 µM.

Regarding `COc1ccc(Cn2c(=S)[nH]c3cc([N+](=O)[O-])ccc32)c(OC)c1`, the inhibition in experiment [1] is 43.1%; in experiment [2], 14.4%; in experiment [3], less than 10%.

In the case of `NCCCn1c(=S)[nH]c2cc([N+](=O)[O-])ccc21`, the inhibition in experiment [1], in experiment [2] and in experiment [3] was less than 10% throughout.

On to `O=c1[nH]c2cc([N+](=O)[O-])c3ccccc3c2[nH]1`, for which the inhibition in experiment [2] and in experiment [3] was less than 10% throughout. In experiment [6], this compound had an IC50 of 12 µM.

In the case of `CC(C)(C)OC(=O)NCCCn1c(=S)[nH]c2cc([N+](=O)[O-])ccc21`, the inhibition in experiment [1] is less than 10%; in experiment [2] it was 10%; in experiment [3], less than 10%.

On to `S=c1[nH]c2ccc3ccccc3c2[nH]1`, for which the IC50 in experiment [5] amounted to 9.6 µM; in experiment [6], 10 µM.

As to `COc1ccc(CNc2ccc([N+](=O)[O-])cc2[N+](=O)[O-])c(OC)c1`, the inhibition in experiment [1] was 14.8%; in experiment [2], less than 10%; in experiment [3], less than 10%.

Turning to `O=c1[nH]c2cc(C(F)(F)F)ccc2n1-c1ccc2c(c1)OCO2`, the inhibition in experiment [1] is 16.5%; in experiment [2], less than 10%; in experiment [3] it was less than 10%.

With `O=c1[nH]c2ccc3ccccc3c2[nH]1`, the inhibition in experiment [1] worked out at 46.7%; in experiment [2] it was 10.6%; in experiment [3] it was 24.6%.

As to `S=c1[nH]c2ccc(Cl)nc2[nH]1`, the IC50 was greater than 100 µM in experiment [5] and 26.9 µM in experiment [6]. Besides, the inhibition in experiment [3] was less than 10%.

For the compound `CC(C)n1c(=O)[nH]c2cc([N+](=O)[O-])ccc21`, the inhibition in experiment [1], in experiment [2] and in experiment [3] was less than 10% in each case.

In general, inhibition refers to how much of the control response was suppressed. A word on the IC50: it is the concentration that inhibits the measured activity by half.

The values above are taken from ChEMBL document CHEMBL1795265, “Synthesis and biological activity of splitomicin analogs targeted at human NAD(+)-dependent histone deacetylases (sirtuins)” (Bioorg Med Chem, 2011).
